Activity calls are given as the source filed them. The rule behind the calls is not given here.
Experiments:
[1] = target: T1, Signal transducer and activator of transcription 1-alpha/beta (Homo sapiens) (UniProt P42224); experiment: Inhibition of STAT1 (unknown origin) expressed in IFN-gamma induced human HeLa cells at 50 uM incubated for 1 hr by luciferase reporter gene assay; format: cell-based
T1 sequence (whole entry): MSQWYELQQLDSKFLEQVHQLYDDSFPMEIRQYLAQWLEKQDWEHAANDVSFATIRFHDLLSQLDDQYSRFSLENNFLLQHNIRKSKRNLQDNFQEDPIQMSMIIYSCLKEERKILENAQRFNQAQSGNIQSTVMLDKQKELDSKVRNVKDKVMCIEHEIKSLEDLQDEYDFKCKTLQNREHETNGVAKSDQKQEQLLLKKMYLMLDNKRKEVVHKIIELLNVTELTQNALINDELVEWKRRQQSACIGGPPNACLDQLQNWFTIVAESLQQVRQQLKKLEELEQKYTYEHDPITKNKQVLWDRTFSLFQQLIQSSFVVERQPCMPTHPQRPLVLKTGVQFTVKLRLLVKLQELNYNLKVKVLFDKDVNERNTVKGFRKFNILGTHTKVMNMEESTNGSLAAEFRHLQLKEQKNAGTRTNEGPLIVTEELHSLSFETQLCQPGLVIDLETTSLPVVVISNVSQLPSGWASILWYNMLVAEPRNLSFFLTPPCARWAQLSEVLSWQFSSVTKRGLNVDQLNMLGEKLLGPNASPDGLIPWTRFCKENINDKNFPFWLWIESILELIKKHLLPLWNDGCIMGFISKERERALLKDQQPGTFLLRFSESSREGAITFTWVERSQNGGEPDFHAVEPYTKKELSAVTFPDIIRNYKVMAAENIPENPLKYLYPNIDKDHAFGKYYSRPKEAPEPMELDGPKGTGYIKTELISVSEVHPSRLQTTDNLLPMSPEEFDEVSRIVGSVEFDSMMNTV

[2] = target: T2, Signal transducer and activator of transcription 3 (Homo sapiens, UniProt P40763); experiment: Inhibition of STAT3 (unknown origin) expressed in Oncostatin M induced human HeLa cells at 50 uM incubated for 1 hr by luciferase reporter gene assay; format: cell-based
T2 sequence (P40763 whole entry): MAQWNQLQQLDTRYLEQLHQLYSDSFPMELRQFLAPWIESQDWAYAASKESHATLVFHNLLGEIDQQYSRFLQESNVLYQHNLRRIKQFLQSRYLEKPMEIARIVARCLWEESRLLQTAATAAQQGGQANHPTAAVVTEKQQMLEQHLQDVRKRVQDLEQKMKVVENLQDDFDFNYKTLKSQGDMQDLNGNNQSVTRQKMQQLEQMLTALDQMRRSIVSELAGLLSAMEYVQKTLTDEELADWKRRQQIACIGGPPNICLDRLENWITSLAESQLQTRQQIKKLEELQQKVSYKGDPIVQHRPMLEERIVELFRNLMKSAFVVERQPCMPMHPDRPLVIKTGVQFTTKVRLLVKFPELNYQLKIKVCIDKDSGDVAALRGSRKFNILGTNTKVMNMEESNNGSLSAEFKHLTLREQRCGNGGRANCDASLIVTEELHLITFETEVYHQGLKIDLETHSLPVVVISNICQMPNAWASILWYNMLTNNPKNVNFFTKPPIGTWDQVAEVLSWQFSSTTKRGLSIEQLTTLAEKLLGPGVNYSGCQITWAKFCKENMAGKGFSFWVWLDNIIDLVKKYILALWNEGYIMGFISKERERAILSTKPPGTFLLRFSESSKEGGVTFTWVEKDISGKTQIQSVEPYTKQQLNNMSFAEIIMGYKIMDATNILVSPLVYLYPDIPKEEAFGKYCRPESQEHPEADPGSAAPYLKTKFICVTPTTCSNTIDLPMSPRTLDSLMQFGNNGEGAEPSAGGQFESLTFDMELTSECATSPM

[3] = tested on: HeLa; experiment: Cytotoxicity against human HeLa cells at 50 uM; format: cell-based
[4] = target: T1, Signal transducer and activator of transcription 1-alpha/beta (Homo sapiens); experiment: Displacement of fluorescent peptide 5-FAM-G(pTyr)YIKTE- CONH2 from GST-tagged human STAT1b preincubated for 60 mins followed by fluorescent peptide addition measured after 30 mins by fluorescence polarization assay
In short: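 GST-tagged human STAT1b preincubated 60 min at room temperature with compound at various concentrations or vehicle in 50 mM NaCl, 10 mM Hepes pH 7.5, 1 mM EDTA, 0.01% Triton X-100, 2 mM DTT. Labelled peptide added to 10 nM final, 30 min room temperature. Fluorescence polarization read with excitation 480, emission 535.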

[5] = target: T2, Signal transducer and activator of transcription 3; experiment: Displacement of fluorescent peptide 5-FAM-G(pTyr)LPQTV-CONH2 from GST-tagged full-length human STAT3 preincubated for 60 mins followed by fluorescent peptide addition measured after 30 mins by fluorescence polarization assay
In short: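 Full-length GST-STAT3 (100 nM) preincubated 60 min at room temperature with compound at various concentrations or vehicle, in 50 mM NaCl, 10 mM Hepes pH 7.5, 1 mM EDTA, 0.01% Triton X-100, 2 mM DTT. Labelled peptide then added to 10 nM final, 30 min room temperature. FP read with excitation 480, emission 535 (P and S pol).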

COc1ccc([N+](=O)[O-])cc1COc1c(Cl)cc(CNc2nn[nH]n2)cc1OC showed an inhibition [1] of 0% and an inhibition [2] of 20.4%.
For COc1cc(CNc2nn[nH]n2)cc(Cl)c1OCc1ccc(C(C)(C)C)cc1, the inhibition [1] was 0% and the inhibition [2] was 11.9%.
Molecule COc1cc(CNc2nn[nH]n2)cc(Cl)c1OCc1ccc(-c2nccs2)cc1 has an inhibition [1] of 0% and an inhibition [2] of 0%.
COc1cc(CNc2nn[nH]n2)cc(Cl)c1OCc1ccc(C#N)cc1 was tested, and the inhibition [1] was 13.2% and the inhibition [2] was 37.4%.
Molecule COc1cc(CNc2nn[nH]n2)cc(OC)c1OCc1ccc([N+](=O)[O-])cc1 has an inhibition [1] of 19.2% and an inhibition [2] of 45.1%.
For Clc1cc(CNc2nn[nH]n2)cc(OCCCc2ccccc2)c1OCc1ccccc1, the inhibition [1] was 11.1% and the inhibition [2] was 26.9%.
For COC(=O)Cc1c(C)c2ccc(OCc3nn[nH]n3)cc2oc1=O, the inhibition [2] was “Active”.
With COc1c(OCc2ccc([N+](=O)[O-])cc2)c(Cl)cc(CNc2nn[nH]n2)c1[N+](=O)[O-] the inhibition [1] was 16.5% and the inhibition [2] was 19.6%.
In the case of O=C(O)c1ccc(NC(=O)C2CC(=O)N(CCc3ccccc3)/C(=N/c3ccccc3)S2)cc1 (centres undefined), the inhibition [2] is reported as “Active”.
COc1cc(CN(CC(=O)O)Cc2cc(Cl)c(OCc3ccc(C)cc3)c(OC)c2)cc(Cl)c1OCc1ccc(C)cc1 gave an inhibition [1] of 46% and an inhibition [2] of 54.7%.
With COc1cc(CNc2nn[nH]n2)cc(Br)c1OCc1ccc([N+](=O)[O-])cc1 the inhibition [1] was 0% and the inhibition [2] was 48%.
CCCOc1cc(COc2c(Cl)cc(CNc3nn[nH]n3)cc2OC)ccc1[N+](=O)[O-] showed an inhibition [1] of 2.8% and an inhibition [2] of 38.3%.
In the case of COc1cc(CCc2nn[nH]n2)cc(Cl)c1OCc1ccc(C)cc1, the inhibition [1] is reported as 0% and the inhibition [2] is reported as 32.8%.
For CC1CCc2c(sc3ncn(Cc4ccc(C(=O)O)cc4)c(=O)c23)C1 (centres undefined), the inhibition [2] was “Active”.
With Brc1cc2c(cc1COc1ccc(-c3nn[nH]n3)cc1)OCO2 the Activity [3] was “Toxic” and the inhibition [2] was “Active”.
With COc1cc(CC(c2nn[nH]n2)c2nn[nH]n2)cc(Cl)c1OCc1ccc(C)cc1 the inhibition [1] was 17.7% and the inhibition [2] was 38.6%.
In the case of C[C@@H]1CC(=O)c2c(ccc3c2C(=O)c2cccc(O)c2C3=O)C1, the inhibition [1] is reported as 13.1% and the inhibition [2] is reported as 71%.
In the case of COc1cc(CO)cc(Cl)c1OCc1ccc([N+](=O)[O-])cc1, the inhibition [1] is reported as 43.6% and the inhibition [2] is reported as 66.4%.
Molecule O=[N+]([O-])c1ccc(COc2c(O)cc(CNc3nn[nH]n3)cc2Cl)cc1 has an inhibition [1] of 0.6% and an inhibition [2] of 25.3%.
COc1cc(CNc2nn[nH]n2)cc(I)c1OCc1ccc([N+](=O)[O-])cc1 was tested, and the inhibition [1] was 0% and the inhibition [2] was 52.1%.
COc1cc(CNc2nn[nH]n2)cc(Cl)c1OCc1ccc(-n2nc(C)cc2C)cc1 gave an inhibition [1] of 13.9% and an inhibition [2] of 2.6%.
Molecule COc1cc(CNc2nn[nH]n2)cc(Cl)c1OCc1ccc(-c2csc(C)n2)cc1 has an inhibition [1] of 0% and an inhibition [2] of 0%.
In the case of COc1cc(CNc2nn[nH]n2)ccc1OCc1c(Cl)cccc1Cl, the inhibition [2] is reported as “Active”.
CCOc1cc(CNc2nn[nH]n2)cc(Cl)c1OCc1ccc([N+](=O)[O-])cc1 gave an inhibition [1] of 34.8% and an inhibition [2] of 20.4%.
For CCOc1cc(CNc2nn[nH]n2)cc(I)c1OCc1ccc([N+](=O)[O-])cc1, the inhibition [1] was 15.1% and the inhibition [2] was 32.4%.
With CCCCCCOc1cc(COc2c(Cl)cc(CNc3nn[nH]n3)cc2OC)ccc1[N+](=O)[O-] the inhibition [1] was 59.3% and the inhibition [2] was 60.1%.
For COc1cc(CNc2nn[nH]n2)cc(Cl)c1OCc1ccc(C)cc1, the Activity [4] was “inactive”, the Activity [5] was “Active” and the inhibition [1] was 11.1%. For the same molecule, the inhibition [2] was 53.9%.
Work on COc1cc(CNc2nn[nH]n2)cc(Cl)c1OCc1ccc(OC2CCOCC2)cc1 yielded an inhibition [1] of 0% and an inhibition [2] of 4.1%.
Molecule COc1cc(CNc2nn[nH]n2)cc(Cl)c1OCc1ccc([N+](=O)[O-])cc1[N+](=O)[O-] has an inhibition [2] of 40.1%.
Work on COc1cc(CNc2nn[nH]n2)cc(Br)c1OCc1ccc(C)cc1 yielded an inhibition [1] of 11.8% and an inhibition [2] of 58.8%.
COc1cc(CNc2nn[nH]n2)cc(Cl)c1OCc1ccc(Cl)cc1 showed an inhibition [1] of 4.4% and an inhibition [2] of 37.6%.
With COc1cc(CNc2nn[nH]n2)cc(Cl)c1OCc1cccc(COc2ccccc2)c1 the inhibition [1] was 0% and the inhibition [2] was 0.7%.
Molecule COC(=O)c1cccc(COc2c(Cl)cc(CNc3nn[nH]n3)cc2OC)c1 has an inhibition [1] of 0% and an inhibition [2] of 49.2%.
CCCCCCCCCOc1cc(COc2c(Cl)cc(CNc3nn[nH]n3)cc2OC)ccc1[N+](=O)[O-] was tested, and the inhibition [1] was 72.9% and the inhibition [2] was 82.7%.
Molecule COc1cc(CNc2nn[nH]n2)cc([N+](=O)[O-])c1OCc1ccc([N+](=O)[O-])cc1 has an inhibition [1] of 6.4% and an inhibition [2] of 36%.
In the case of COc1cc(CNc2nn[nH]n2)cc(Cl)c1OCc1ccc(C(N)=O)cc1, the inhibition [1] is reported as 9.5% and the inhibition [2] is reported as 25.7%.
Molecule COc1cc(CNc2nn[nH]n2)cc(Cl)c1OCc1cccc(C(=O)O)c1 has an inhibition [1] of 10% and an inhibition [2] of 36.9%.
With CC(C)COC(=O)CN1C(=O)S/C(=C\c2ccc(C(=O)O)cc2)C1=O the inhibition [2] was “Active”.
COc1cc(CNc2nn[nH]n2)ccc1OCc1ccc(C)cc1 gave an inhibition [1] of 0% and an inhibition [2] of 43%.
For COc1cc(CNc2nn[nH]n2)cc(Cl)c1OCc1ccccc1[N+](=O)[O-], the inhibition [1] was 1.1% and the inhibition [2] was 31%.
With COc1cc(NC#N)cc(Cl)c1OCc1ccc(C)cc1 the Activity [4] was “Active”, the Activity [5] was “inactive” and the inhibition [1] was 10.8%. The inhibition [2] was 50.2%.
In the case of COc1cc(CNC#N)cc(Cl)c1OCc1ccc([N+](=O)[O-])cc1, the Activity [4] is reported as “Active”, the Activity [5] is reported as “Active” and the inhibition [1] is reported as 48.8%. The inhibition [2] was 91.8%.
COc1cc(CNc2nn[nH]n2)cc(Cl)c1OCc1ccc(C(=O)O)cc1 showed an inhibition [1] of 12.9% and an inhibition [2] of 41.1%.
Molecule COc1cc(CNc2nn[nH]n2)cc(Cl)c1OCc1ccc(C(F)(F)F)cc1 has an inhibition [1] of 11.5% and an inhibition [2] of 48.5%.
COc1cc(CNc2nn[nH]n2)cc(Cl)c1OCc1cccc(C(N)=O)c1 showed an inhibition [1] of 15% and an inhibition [2] of 15.9%.
In the case of C=CCN1C(=O)C(CC(=O)Nc2ccc(C(=O)O)cc2)S/C1=N/c1cccc(Cl)c1 (centres undefined), the inhibition [2] is reported as “Active”.
COc1cc(CNc2nn[nH]n2)cc(I)c1OCc1ccc(C)cc1 was tested, and the inhibition [1] was 16.5% and the inhibition [2] was 62.7%.
In the case of COC(=O)c1ccc(COc2c(Cl)cc(CNc3nn[nH]n3)cc2OC)cc1, the inhibition [1] is reported as 0% and the inhibition [2] is reported as 51.5%.
In the case of COc1cc(CNc2nn[nH]n2)cc(Cl)c1OCc1ccc(OC(F)(F)F)cc1, the inhibition [1] is reported as 11.7% and the inhibition [2] is reported as 51.1%.
COc1cc(CN2C(=O)c3ccccc3C2=O)cc(Cl)c1OCc1ccc([N+](=O)[O-])cc1 gave an inhibition [1] of 44.5% and an inhibition [2] of 95.9%.
For COc1cc(CNCC(=O)O)cc(Cl)c1OCc1ccc([N+](=O)[O-])cc1, the Activity [4] was “Active”, the inhibition [1] was 13.1% and the inhibition [2] was 15.3%.
COc1cc(CC(C(=O)O)C(=O)O)cc(Cl)c1OCc1ccc(C)cc1 showed an inhibition [1] of 24.5% and an inhibition [2] of 14.8%.
COc1cc(CNc2nn[nH]n2)cc(Cl)c1OCc1ccc(SC)cc1 showed an inhibition [1] of 9.7% and an inhibition [2] of 0%.
COc1cc(C=O)cc(Cl)c1OCc1ccc([N+](=O)[O-])cc1 was tested, and the Activity [4] was “Active”, the Activity [5] was “Active” and the inhibition [1] was 62.3%. It also gave an inhibition [2] of 66.4%.
Molecule CCc1cc2c(cc1COc1c(Cl)cc(CNc3nn[nH]n3)cc1OC)C(C)(C)CCC2(C)C has an inhibition [1] of 72.7% and an inhibition [2] of 77%.
COc1cc(CNc2nn[nH]n2)cc(Cl)c1OCc1cccc(-c2ccccc2)c1 was tested, and the inhibition [1] was 0% and the inhibition [2] was 8.2%.
COc1cc(CNc2nn[nH]n2)cc(Cl)c1OC(C)c1ccccc1 (centres undefined) was tested, and the inhibition [1] was 0% and the inhibition [2] was 0%.
With COc1cc(CC(C(=O)O)c2nn[nH]n2)cc(Cl)c1OCc1ccc(C)cc1 (centres undefined) the inhibition [1] was 12.9% and the inhibition [2] was 40.2%.
Work on COc1cc(CNc2nn[nH]n2)cc(Cl)c1OCc1ccc(F)cc1 yielded an inhibition [1] of 1.2% and an inhibition [2] of 50.7%.
Oc1cc(CNc2nn[nH]n2)cc(Cl)c1OCc1ccccc1 gave an inhibition [1] of 20.4% and an inhibition [2] of 30.8%.
For COc1cc(C=O)cc(Cl)c1OCc1ccc(C)cc1, the Activity [4] was “Active”, the Activity [5] was “Active” and the inhibition [1] was 31.4%. It also gave an inhibition [2] of 52.4%.
COc1cc(CNc2nn[nH]n2)cc(Cl)c1OCc1cccc([N+](=O)[O-])c1 was tested, and the Activity [5] was “Active”, the inhibition [1] was 9.2% and the inhibition [2] was 40.1%.

Reference: ChEMBL document CHEMBL3627693, “Novel aminotetrazole derivatives as selective STAT3 non-peptide inhibitors” (Eur J Med Chem, 2015)
